Laboratory results from PubChem BioAssay.
Activity calls are given as the source filed them.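 Rule for the calls, unless noted: active = viability at or under a set limit in both replicates, limit being median viability minus 3 SD (cut at about 48% in these data, passing the limit was not always enough); inconclusive = at or under the limit in just one replicate; inactive = at or above the limit in both replicates.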

Columns and labels:
[1] = reducers of endogenous Her2 protein level, primary screen, SKBR3 breast tumor cells, AlphaScreen, ATP viability (AID 461;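 active = Her2 level under about 52% in both replicate screens, with viability over 70% of control, limit read from the data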;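 for Her2 level: lower value means less Her2 protein in the cells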;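 for viability: percent of carrier control wells set as 100% viability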); details: 18-24 h, measured here: SKBR3 viability, ATP luminescence, at 10 µM
[2] = molecular target: Receptor tyrosine-protein kinase erbB-2 (Homo sapiens) (UniProt P04626); assay: as above; details: 18-24 h, at 10 µM, stronger effect = lower value
Sequence of Receptor tyrosine-protein kinase erbB-2 (Homo sapiens) (P04626 whole entry, looked up): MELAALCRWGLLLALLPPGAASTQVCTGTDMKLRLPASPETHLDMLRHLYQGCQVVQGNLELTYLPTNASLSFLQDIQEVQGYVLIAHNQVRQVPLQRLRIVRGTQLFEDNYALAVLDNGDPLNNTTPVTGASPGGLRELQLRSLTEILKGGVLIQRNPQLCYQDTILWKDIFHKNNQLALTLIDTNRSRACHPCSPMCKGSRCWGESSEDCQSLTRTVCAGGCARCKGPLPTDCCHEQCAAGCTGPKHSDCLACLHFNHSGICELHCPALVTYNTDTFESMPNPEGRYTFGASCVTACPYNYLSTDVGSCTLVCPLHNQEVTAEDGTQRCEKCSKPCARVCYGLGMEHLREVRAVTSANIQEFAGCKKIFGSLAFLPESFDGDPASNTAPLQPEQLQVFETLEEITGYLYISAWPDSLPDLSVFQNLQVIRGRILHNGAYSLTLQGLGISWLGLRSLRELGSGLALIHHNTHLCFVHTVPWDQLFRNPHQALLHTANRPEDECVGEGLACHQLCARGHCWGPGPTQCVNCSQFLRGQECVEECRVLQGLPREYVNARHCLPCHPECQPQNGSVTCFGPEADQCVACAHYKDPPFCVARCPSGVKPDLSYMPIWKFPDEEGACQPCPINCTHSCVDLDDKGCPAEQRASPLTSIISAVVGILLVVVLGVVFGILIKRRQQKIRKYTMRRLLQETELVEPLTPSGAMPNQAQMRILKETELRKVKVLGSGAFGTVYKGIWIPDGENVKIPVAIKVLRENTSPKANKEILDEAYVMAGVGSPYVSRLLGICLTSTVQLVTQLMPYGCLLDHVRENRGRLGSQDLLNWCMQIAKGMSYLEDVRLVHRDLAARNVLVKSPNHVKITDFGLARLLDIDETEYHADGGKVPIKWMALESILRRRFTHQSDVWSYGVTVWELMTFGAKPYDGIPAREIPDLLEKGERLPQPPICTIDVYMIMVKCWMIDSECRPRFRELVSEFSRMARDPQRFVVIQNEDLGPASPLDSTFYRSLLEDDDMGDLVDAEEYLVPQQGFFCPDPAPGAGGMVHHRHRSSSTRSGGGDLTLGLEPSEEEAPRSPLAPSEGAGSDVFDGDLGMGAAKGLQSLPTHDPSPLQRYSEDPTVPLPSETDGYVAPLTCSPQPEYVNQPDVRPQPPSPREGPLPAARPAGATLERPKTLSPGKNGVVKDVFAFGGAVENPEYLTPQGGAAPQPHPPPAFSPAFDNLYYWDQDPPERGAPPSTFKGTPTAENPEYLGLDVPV

[3] = SK-BR-3 cell growth inhibitors, pilot screen, 24 h, human (AID 572;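 active = viability at or below 10% of carrier control in both of two separate runs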;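 note: compound exposure lasted between 18 and 24 h rather than exactly 24 h; 100% = carrier-treated control wells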); details: SK-BR-3 viability, CellTiter-Glo luminescence, at 10 µM, stronger effect = lower value
[4] = HUVEC growth inhibition – cell-based, human, primary screen (AID 575;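 active = viability at or below 30% in both replicate assays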;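 note: 100% = median of untreated cell wells with 0.1% DMSO on each plate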); details: HUVEC proliferation, CellTiter-Glo luminescence, 72 h; at 10 µM; stronger effect = lower value
How it was run: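 Assay system: primary human umbilical vein endothelial cells / Buffer or medium: endothelial basal medium with 2% FBS plus growth supplements / Compound dosing: one dose, 10 µM final, 0.1% DMSO / Timing: 72 h treatment at 37 °C / Signal: CTG luminescence / Benchmarks: 32 DMSO-only cell-control wells (high), 32 MePR drug-control wells (low) per plate / Plate: collagen-coated 384-well format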

[5] = growth inhibitors of H69AR lung tumor, primary screen, human, duplicate replicates (AID 580); details: H69AR lung tumor cells viability, ATP luminescence, 72 h; at 10 µM; stronger effect = lower value;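 note: 100% = mean luminescence of untreated wells and 0% = no signal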
[6] = reversal of MRP1-mediated doxorubicin resistance, pilot screen, H69AR cells, doxorubicin co-treatment (AID 601;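 active = viability loss from added drug above about 55%, and viability with drug at most 40%, in both replicates, limit read from the data, passing the limit was not always enough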); details: CellTiter-Glo, 72 h, at 10 µM; for differential viability (reversal): stronger effect = higher value
[7] = 384-well plate pilot, post-Golgi transport modulator project, inhibition of yeast transport mutant growth (AID 636; in the data active = inhibition above about 31%); details: absorbance 615 nm, about 18 h, stronger effect = higher value
[8] = growth suppression of yeast trafficking mutant, preliminary HTS, modulators of trafficking downstream of Golgi apparatus project, 1536-format plate, OD 615 nm (AID 637; in the data active = inhibition above about 30%); details: yeast transport mutant growth, absorbance 615 nm, 18 h; stronger effect = higher value
[9] = H69AR cells + 2 uM doxorubicin, measured here: viability with 2 uM doxorubicin, stronger effect = lower value
[10] = H69AR cells, compound alone cytotoxicity

| SMILES | viability [1] | Her2 level [2] | viability [3] | viability [4] | viability [5] | differential viability (reversal) ([6]; H69AR cells + 2 uM doxorubicin) | viability [6, 9] | viability [6, 10] | inhibition [7] | inhibition [8] |
| --- | --- | --- | --- | --- | --- | --- | --- | --- | --- | --- |
| Cc1cc(C)n(-c2ccc(C(=O)Oc3ccc4c(c3)OCO4)cc2)n1 | 80% | 83.5% (inactive) | 80% (inactive) | 92.3% (inactive) | 90.7% (inactive) | 2.71% (inactive) | 88% | 90.7% | -4.13% (inactive) | -1.11% (inactive) |
| CCOC(=O)C1=C(CN2CCOCC2)NC(=O)NC1c1cc(C)ccc1C (stereo not given) | 92% | 89% (inactive) | 92% (inactive) | 101% (inactive) | 78.9% (inactive) | 16.7% (inactive) | 62.2% | 78.9% | -6.76% (inactive) | 4.33% (inactive) |
| c1csc(-c2nc3nc4ccccc4nc3n2Cc2ccc3c(c2)OCO3)c1 | 98.5% | 75% (inactive) | 98.5% (inactive) | 61.6% (inactive) | 78% (inactive) | 16.4% (inactive) | 61.6% | 78% | 10.5% (inactive) | 0.79% (inactive) |
| COCCn1nnnc1CN(CCCN1CCOCC1)Cc1cc2c(C)ccc(C)c2[nH]c1=O | 85% | 124% (inactive) | 85% (inactive) | 98.5% (inactive) | 68.7% (inactive) | -5.44% (inactive) | 74.1% | 68.7% | 4.55% (inactive) | -7.33% (inactive) |
| O=S(=O)(NCc1cn2ccsc2n1)c1ccc2c(c1)OCCO2 | 117% | 102% (inactive) | 117% (inactive) | 96.4% (inactive) | 105% (inactive) | 9.79% (inactive) | 95.5% | 105% | -7.07% (inactive) | -2.26% (inactive) |
| COc1ccc(C2=NOC(C(=O)NCc3ccc(F)cc3)C2)cc1OC (stereo not given) | 95.5% | 87.5% (inactive) | 95.5% (inactive) | 42% (inactive) | 29.3% (active) | -34.5% (inactive) | 63.9% | 29.3% | -1.32% (inactive) | 5.4% (inactive) |
| Cc1noc(C)c1S(=O)(=O)Nc1c(C)n(C)n(-c2ccccc2)c1=O | 108% | 99% (inactive) | 108% (inactive) | 104% (inactive) | 98.4% (inactive) | 8.05% (inactive) | 90.3% | 98.4% | -5.13% (inactive) | -1.11% (inactive) |
| O=C(O)c1cc(=O)cc(C(=O)O)[nH]1 | 80.5% | 91.5% (inactive) | 80.5% (inactive) | 102% (inactive) | 105% (inactive) | 12.5% (inactive) | 92.7% | 105% | 0% (inactive) | 22.9% (inactive) |
| Cn1c(SCc2nc3ccccc3c(=O)[nH]2)nnc1-c1ccco1 | 99.5% | 81% (inactive) | 99.5% (inactive) | 97.5% (inactive) | 96% (inactive) | 5.6% (inactive) | 90.4% | 96% | -7.84% (inactive) | 6.89% (inactive) |
| CCn1c(=O)cc(SCC(=O)NCCN2CCN(Cc3ccccc3)CC2)c2ccccc21 | 89% | 89.5% (inactive) | 89% (inactive) | 80.5% (inactive) | 84.4% (inactive) | 7.1% (inactive) | 77.3% | 84.4% | -4.47% (inactive) | -3.09% (inactive) |
| O=C(OCC(=O)c1c[nH]c2ccccc12)C1=COCCO1 | 96% | 76.5% (inactive) | 96% (inactive) | 100% (inactive) | 97.5% (inactive) | -2.48% (inactive) | 100% | 97.5% | -6.62% (inactive) | 6.17% (inactive) |
| c1ccc2c(c1)Cn1c-2nc2ccccc21 | 114% | 95% (inactive) | 114% (inactive) | 120% (inactive) | 78.4% (inactive) | -1.54% (inactive) | 79.9% | 78.4% | -6.35% (inactive) | 1% (inactive) |
| Cn1c(-c2cc(Br)ccc2O)n[nH]c1=S | 89.5% | 110% (inactive) | 89.5% (inactive) | 87% (inactive) | 92.9% (inactive) | 3.24% (inactive) | 89.7% | 92.9% | 4.03% (inactive) | -9.84% (inactive) |
| Cc1cc(Cl)c(S(=O)(=O)NC2CCCCC2)cc1OCC(=O)Nc1nncs1 | 107% | 88% (inactive) | 107% (inactive) | 86.5% (inactive) | 90.1% (inactive) | -3.42% (inactive) | 93.6% | 90.1% | -4.74% (inactive) | -3.17% (inactive) |
| CC(NS(=O)(=O)c1ccc(F)cc1)C(c1cccs1)N1CCN(C)CC1 (stereo not given) | 118% | 133% (inactive) | 118% (inactive) | 87.9% (inactive) | 96.7% (inactive) | 14.4% (inactive) | 82.3% | 96.7% | -3.29% (inactive) | -5.67% (inactive) |
| COc1ccc(-n2c(SCC(=O)c3c(N)n(C)c(=O)n(C)c3=O)nc3ccccc32)cc1 | 105% | 71.5% (inactive) | 105% (inactive) | 90% (inactive) | 98.5% (inactive) | 12.6% (inactive) | 86% | 98.5% | -4.73% (inactive) | 1.9% (inactive) |
| Cc1ccc(CN2C(=O)CCC2C(=O)NCCCN2CCC(C)CC2)cc1 (stereo not given) | 98.5% | 88.5% (inactive) | 98.5% (inactive) | 93.7% (inactive) | 103% (inactive) | 2.18% (inactive) | 101% | 103% | -5.73% (inactive) | 6.89% (inactive) |
| CCSc1nnc(NC(=O)c2ccc(C)o2)s1 | 96.5% | 98.5% (inactive) | 96.5% (inactive) | 105% (inactive) | 116% (inactive) | 18.2% (inactive) | 97.4% | 116% | -4.13% (inactive) | -5.32% (inactive) |
| CC(=O)c1ccc(NC(=O)c2noc3c2CCCCC3)cc1 | 126% | 88% (inactive) | 126% (inactive) | 114% (inactive) | 98% (inactive) | 17.3% (inactive) | 80.6% | 98% | -5.26% (inactive) | 0.73% (inactive) |
| Cc1nc(SCC#N)c2c(C)c(C)sc2n1 | 128% | 107% (inactive) | 128% (inactive) | 98.6% (inactive) | 98.4% (inactive) | 9.83% (inactive) | 88.6% | 98.4% | -5.33% (inactive) | -0.65% (inactive) |
| CC(C)NC(=O)CSc1nc2ccccc2n1-c1ccccc1 | 88.5% | 101% (inactive) | 88.5% (inactive) | 100% (inactive) | 84.3% (inactive) | -8.05% (inactive) | 92.4% | 84.3% | 2.86% (inactive) | -4.13% (inactive) |
| CCc1ccccc1N=C1SCC(=O)N1C | 96.5% | 102% (inactive) | 96.5% (inactive) | 87.9% (inactive) | 97% (inactive) | 10.1% (inactive) | 86.8% | 97% | -6.67% (inactive) | -4.26% (inactive) |
| O=C1CCCCCN1CSc1nc2ccccc2s1 | 123% | 101% (inactive) | 123% (inactive) | 80.5% (inactive) | 88% (inactive) | 4.73% (inactive) | 83.3% | 88% | -5.45% (inactive) | -2.62% (inactive) |
| Cc1cc(SCC(N)=O)nc(SCC(=O)c2ccccc2)n1 | 92.5% | 89% (inactive) | 92.5% (inactive) | 106% (inactive) | 99.8% (inactive) | 10.1% (inactive) | 89.7% | 99.8% | -0.53% (inactive) | -5.08% (inactive) |
| Cc1cccc(N(CC(N)=O)S(C)(=O)=O)c1C | 102% | 100% (inactive) | 102% (inactive) | 107% (inactive) | 92% (inactive) | 4.79% (inactive) | 87.2% | 92% | -2.76% (inactive) | 0.82% (inactive) |
| COc1ccccc1Cn1nnc2c(=O)[nH]c(C3CCN(C(=O)c4ccccc4Cl)CC3)nc21 | 93% | 95.5% (inactive) | 93% (inactive) | 102% (inactive) | 82.2% (inactive) | 54.1% (inactive) | 28.1% | 82.2% | -3.64% (inactive) | 0.48% (inactive) |
| CCOC(=O)N1CCN(S(=O)(=O)c2ccc(OCC)c(C)c2)CC1 | 110% | 88.5% (inactive) | 110% (inactive) | 88.9% (inactive) | 103% (inactive) | 17.6% (inactive) | 85.5% | 103% | -1.95% (inactive) | -3.17% (inactive) |
| COc1ccc(C(=O)NCCn2ccc3ccccc32)cc1 | 126% | 97% (inactive) | 126% (inactive) | 111% (inactive) | 92.5% (inactive) | 8.59% (inactive) | 84% | 92.5% | -5.6% (inactive) | 0.16% (inactive) |
| COc1ccc(OCc2nc(N)nc(Nc3cccc(C)c3C)n2)cc1 | 98.5% | 120% (inactive) | 98.5% (inactive) | 111% (inactive) | 103% (inactive) | 7.49% (inactive) | 96% | 103% | -4.55% (inactive) | -6% (inactive) |
